Assay results pooled from the literature.
Protocols differ between the studies behind these lines.
Target: Acetylcholinesterase (ACHE, Homo sapiens, UniProt P22303)
Observed: enzyme activity
Action: inhibitor

CCOP(=O)(OCC)Oc1ccc2c(C)c(Cl)c(=O)oc2c1
IC50 (Ellman): 0.111 µM

C#CCNc1nc(NCCCC2CCN(Cc3ccccc3)CC2)c(C#N)cc1C#N
IC50 (Ellman): 0.001 µM

C=CCn1c2cc(OC(=O)CCCCN3CCN(Cc4cccc(C(F)(F)F)c4)CC3)ccc2c2ccnc(C)c21
IC50 (Ellman): 0.748 µM

Cc1cc(O)nc(O)n1
IC50 (Ellman): 0.191 µM

O=C(NCCCNc1c2c(nc3ccccc13)CCCC2)c1ccccc1O
IC50 (Ellman): 1.02 µM

C=CCn1c2cc(OC(=O)CCCCN3CCN(Cc4ccc(F)cc4)CC3)ccc2c2ccnc(C)c21
IC50 (Ellman): 0.0894 µM

CCCCNc1ccc(C(=O)OCCN(CC)CC)cc1
IC50: 18.7 µM

CCC(CC)CSc1ccccc1OC(=O)NC
IC50 (Ellman): 5.13 µM

C=CCn1c2cc(OC(=O)CCCCN3CCN(Cc4ccc(Cl)cc4)CC3)ccc2c2ccnc(C)c21
IC50 (Ellman): 0.28 µM

C#CCN(C)c1nc(NCCCCC2CCN(Cc3ccccc3)CC2)c(C#N)c(-c2ccccc2)c1C#N
IC50 (Ellman): 0.025 µM

C=CCn1c2cc(OC(=O)CCCCN3CCN(Cc4ccccc4Cl)CC3)ccc2c2ccnc(C)c21
IC50 (Ellman): 0.116 µM

O=C(CN1C2=NCCN2c2ccccc21)c1ccc(-c2ccccc2)cc1
IC50: 19.5 µM

CN1CCN(CCCOc2ccc3occc(=O)c3c2)CC1
IC50 (Ellman; pH 7.4): 65.1 µM

C#CCNc1nc(NCCCCC2CCN(Cc3ccccc3)CC2)c(C#N)c(-c2ccccc2)c1C#N
IC50 (Ellman): 0.006 µM

COc1cc(NS(C)(=O)=O)ccc1Nc1c2ccccc2nc2ccccc12
IC50: 22.5 µM

CC(=O)n1ccc(=O)[nH]c1=O
IC50 (Ellman): 0.136 µM

C[C@@H]1CCCN1CCCCOc1ccc2occc(=O)c2c1
IC50 (Ellman; pH 7.4): 8.62 µM

C=CCn1c2cc(OC(=O)CCCCN3CCN(Cc4ccc(C)cc4)CC3)ccc2c2ccnc(C)c21
IC50 (Ellman): 0.0126 µM

CCOP(=S)(OCC)O/N=C(\C#N)c1ccccc1
IC50: 22.6 µM

CS(=O)(=O)n1cc(Br)c(=O)[nH]c1=O
IC50 (Ellman): 0.111 µM

C=CCn1c2cc(OC(=O)CCCCCN3CCN(Cc4ccccc4)CC3)ccc2c2ccnc(C)c21
IC50 (Ellman): 0.157 µM

CNC(=O)Oc1cccc2c1OC(C)(C)C2
IC50 (Ellman): 0.038 µM
